According to ChEMBL document CHEMBL1131143, “Predictive models for GABAA/benzodiazepine receptor subtypes: studies of quantitative structure-activity relationships for imidazobenzodiazepines at five recombinant GABAA/benzodiazepine receptor subtypes [alphaxbeta3gamma2 (x = 1-3, 5, and 6)] via comparative molecular field analysis” (J Med Chem, 1998):

target: T1, GABA-A receptor; alpha-5/beta-3/gamma-2 (Homo sapiens, UniProt P18507+P28472+P31644); assay: Binding affinity for Gamma-aminobutyric acid A receptor alpha-5-beta-3-gamma-2; format: protein-complex assay
T1 sequence (P18507 whole entry): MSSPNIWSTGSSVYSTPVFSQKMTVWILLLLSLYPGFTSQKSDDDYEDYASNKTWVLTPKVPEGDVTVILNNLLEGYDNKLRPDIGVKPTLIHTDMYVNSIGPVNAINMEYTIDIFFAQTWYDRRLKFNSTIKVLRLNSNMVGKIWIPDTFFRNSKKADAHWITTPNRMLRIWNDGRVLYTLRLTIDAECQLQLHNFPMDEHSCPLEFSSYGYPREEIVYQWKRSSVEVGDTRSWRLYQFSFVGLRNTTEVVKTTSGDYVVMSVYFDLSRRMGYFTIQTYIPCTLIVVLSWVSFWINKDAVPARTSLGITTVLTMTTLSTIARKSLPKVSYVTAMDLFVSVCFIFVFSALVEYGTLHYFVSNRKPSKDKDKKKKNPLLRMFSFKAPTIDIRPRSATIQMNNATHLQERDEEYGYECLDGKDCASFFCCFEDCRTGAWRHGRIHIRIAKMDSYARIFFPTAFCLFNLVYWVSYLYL
T1 sequence (P28472 whole entry): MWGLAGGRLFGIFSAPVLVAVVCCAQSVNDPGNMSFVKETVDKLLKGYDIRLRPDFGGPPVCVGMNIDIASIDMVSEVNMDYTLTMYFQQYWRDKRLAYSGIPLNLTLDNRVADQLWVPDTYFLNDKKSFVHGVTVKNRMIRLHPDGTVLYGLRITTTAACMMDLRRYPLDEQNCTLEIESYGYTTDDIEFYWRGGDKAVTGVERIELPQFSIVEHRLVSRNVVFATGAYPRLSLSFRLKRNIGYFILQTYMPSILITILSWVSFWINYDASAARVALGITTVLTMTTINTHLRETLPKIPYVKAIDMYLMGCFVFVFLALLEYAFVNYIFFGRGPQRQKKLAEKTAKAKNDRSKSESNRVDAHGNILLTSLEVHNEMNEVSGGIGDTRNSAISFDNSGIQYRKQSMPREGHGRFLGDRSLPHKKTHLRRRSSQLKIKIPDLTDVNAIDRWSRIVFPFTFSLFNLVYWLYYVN
T1 sequence (P31644 whole entry): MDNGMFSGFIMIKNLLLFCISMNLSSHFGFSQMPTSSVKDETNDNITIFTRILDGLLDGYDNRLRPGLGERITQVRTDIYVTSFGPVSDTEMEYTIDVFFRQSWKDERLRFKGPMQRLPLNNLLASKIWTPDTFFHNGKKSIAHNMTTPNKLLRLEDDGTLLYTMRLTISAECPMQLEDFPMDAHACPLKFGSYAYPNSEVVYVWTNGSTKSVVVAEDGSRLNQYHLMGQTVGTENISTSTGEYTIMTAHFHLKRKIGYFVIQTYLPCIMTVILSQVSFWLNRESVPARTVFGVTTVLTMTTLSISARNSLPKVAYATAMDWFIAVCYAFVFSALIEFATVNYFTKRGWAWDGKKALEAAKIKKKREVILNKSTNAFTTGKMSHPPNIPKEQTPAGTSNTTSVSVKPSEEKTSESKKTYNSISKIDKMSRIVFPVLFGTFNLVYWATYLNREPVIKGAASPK

SMILES	Ki
C#Cc1ccc2c(c1)C(=O)N(C)Cc1c(C(=O)OC(C)(C)C)ncn1-2	0.0004 µM
C#Cc1ccc2c(c1)C(=O)N1CCC[C@H]1c1c(-c3nc(CC)no3)ncn1-2	0.0024 µM
CC#Cc1ccc2c(c1)C(=O)N(C)Cc1c(C(=O)OCC)ncn1-2	0.00168 µM
CCOC(=O)c1ncn2c1[C@H]1CCCN1C(=O)c1cc(Br)ccc1-2	> 1 µM
CN1Cc2c(CO)ncn2-c2ccc(Cl)cc2C1=O	> 0.3 µM
CN1Cc2c(C(=O)OC(C)(C)C)ncn2-c2ccc(O)cc2C1=O	0.00014 µM
CN1Cc2c(C(=O)OC(C)(C)C)ncn2-c2ccc(N3CCCC3)cc2C1=O	0.00925 µM
C=Cc1ccc2c(c1)C(=O)N(C)Cc1c(C(=O)OCC)ncn1-2	0.0004 µM
CCOC(=O)c1ncn2c1CN(C)C(=O)c1cc(N=[N+]=[N-])ccc1-2 [Ro-154513]	0.00027 µM
CN1Cc2c(C(=O)OC(C)(C)C)ncn2-c2ccc(N=[N+]=[N-])cc2C1=O	0.0003 µM
C#Cc1ccc2c(c1)C(=O)N1CCC[C@@H]1c1c(-c3nc(C)no3)ncn1-2	0.157 µM
C#Cc1ccc2c(c1)C(=O)N1CC[C@H]1c1c(-c3nc(C)no3)ncn1-2	0.0072 µM

target: GABA-A receptor; alpha-6/beta-3/gamma-2 (Homo sapiens, UniProt P18507+P28472+Q16445); assay: Binding affinity against Gamma-aminobutyric acid A receptor alpha-6-beta-3-gamma-2; format: protein-complex assay
Sequence (Q16445 whole entry, one chain of several): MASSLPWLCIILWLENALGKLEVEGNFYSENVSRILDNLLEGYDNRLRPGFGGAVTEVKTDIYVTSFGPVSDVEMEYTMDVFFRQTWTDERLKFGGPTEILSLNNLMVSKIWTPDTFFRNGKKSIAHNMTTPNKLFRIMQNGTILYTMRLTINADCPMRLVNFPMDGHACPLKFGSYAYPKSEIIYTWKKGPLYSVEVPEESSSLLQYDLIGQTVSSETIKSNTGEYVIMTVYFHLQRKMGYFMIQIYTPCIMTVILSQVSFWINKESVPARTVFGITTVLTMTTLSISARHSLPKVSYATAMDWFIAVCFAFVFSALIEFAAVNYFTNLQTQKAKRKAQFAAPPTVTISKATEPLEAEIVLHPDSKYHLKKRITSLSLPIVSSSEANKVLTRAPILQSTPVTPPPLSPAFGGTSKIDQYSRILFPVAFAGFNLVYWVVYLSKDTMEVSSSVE
How it was run: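 Cells scraped into PBS, spun at 3000g, resuspended in 10 mM KH₂PO₄/100 mM KCl pH 7.4. Nonspecific binding with 10⁻⁵ M diazepam; 1 h to equilibrium at 4 °C; filtration, ice-cold buffer wash, scintillation counting.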

SMILES	Ki
C#Cc1ccc2c(c1)C(=O)N(C)Cc1c(C(=O)OC(C)(C)C)ncn1-2	0.0051 µM
C#Cc1ccc2c(c1)C(=O)N1CCC[C@H]1c1c(-c3nc(CC)no3)ncn1-2	0.15 µM
CC#Cc1ccc2c(c1)C(=O)N(C)Cc1c(C(=O)OCC)ncn1-2	> 0.1 µM
CCOC(=O)c1ncn2c1[C@H]1CCCN1C(=O)c1cc(Br)ccc1-2	> 1 µM
CN1Cc2c(CO)ncn2-c2ccc(Cl)cc2C1=O	> 0.3 µM
CN1Cc2c(C(=O)OC(C)(C)C)ncn2-c2ccc(O)cc2C1=O	0.00689 µM
CN1Cc2c(C(=O)OC(C)(C)C)ncn2-c2ccc(N3CCCC3)cc2C1=O	0.325 µM
CN1Cc2c(C(=O)OC(C)(C)C)ncn2-c2ccc(N=[N+]=[N-])cc2C1=O	0.00525 µM
C#Cc1ccc2c(c1)C(=O)N1CCC[C@@H]1c1c(-c3nc(C)no3)ncn1-2	> 1 µM
C#Cc1ccc2c(c1)C(=O)N1CC[C@H]1c1c(-c3nc(C)no3)ncn1-2	0.266 µM

target: GABA-A receptor; alpha-1/beta-3/gamma-2 (Homo sapiens) (UniProt P14867+P18507+P28472); assay: It is the ratio of Ki value for alpha-1-beta-3-gamma-2 to that of alpha-5-beta-3-gamma-2; format: protein-complex assay

SMILES	Ratio
C#Cc1ccc2c(c1)C(=O)N(C)Cc1c(C(=O)OC(C)(C)C)ncn1-2	67.3
C#Cc1ccc2c(c1)C(=O)N1CCC[C@H]1c1c(-c3nc(CC)no3)ncn1-2	36
CCOC(=O)c1ncn2c1CN(C)C(=O)c1cc(Cl)ccc1-2 [Ro-151310]	8
CC#Cc1ccc2c(c1)C(=O)N(C)Cc1c(C(=O)OCC)ncn1-2	6
CN1Cc2c(C(=O)OC(C)(C)C)ncn2-c2ccc(O)cc2C1=O	10.7
CN1Cc2c(C(=O)OC(C)(C)C)ncn2-c2ccc(N3CCCC3)cc2C1=O	0.63
C=Cc1ccc2c(c1)C(=O)N(C)Cc1c(C(=O)OCC)ncn1-2	20.8
CN1Cc2c(C(=O)OC(C)(C)C)ncn2-c2ccc(N=[N+]=[N-])cc2C1=O	24.3

target: T2, GABA-A receptor; alpha-1/beta-3/gamma-2 (Homo sapiens, UniProt P14867+P18507+P28472); assay: Binding affinity against alpha-1-beta-3-gamma-2 GABAA/BzR receptor subtype.; format: protein-complex assay
T2 sequence (P14867 whole entry): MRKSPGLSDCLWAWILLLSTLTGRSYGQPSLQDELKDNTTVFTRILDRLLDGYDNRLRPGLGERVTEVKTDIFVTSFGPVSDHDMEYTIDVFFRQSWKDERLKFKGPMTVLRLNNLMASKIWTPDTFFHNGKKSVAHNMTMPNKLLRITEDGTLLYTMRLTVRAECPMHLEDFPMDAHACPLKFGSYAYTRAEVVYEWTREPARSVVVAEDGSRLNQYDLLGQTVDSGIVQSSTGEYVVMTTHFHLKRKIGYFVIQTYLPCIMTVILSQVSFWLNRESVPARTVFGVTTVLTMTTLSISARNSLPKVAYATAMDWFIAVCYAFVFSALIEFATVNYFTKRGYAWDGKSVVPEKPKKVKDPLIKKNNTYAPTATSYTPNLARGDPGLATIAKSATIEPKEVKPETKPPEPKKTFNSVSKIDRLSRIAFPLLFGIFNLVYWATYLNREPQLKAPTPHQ
T2 sequence (P18507 whole entry): T1 sequence (P18507 whole entry)
T2 sequence (P28472 whole entry): T1 sequence (P28472 whole entry)

SMILES	Ki
C#Cc1ccc2c(c1)C(=O)N(C)Cc1c(C(=O)OC(C)(C)C)ncn1-2	0.0269 µM
C#Cc1ccc2c(c1)C(=O)N1CCC[C@H]1c1c(-c3nc(CC)no3)ncn1-2	0.086 µM
CC#Cc1ccc2c(c1)C(=O)N(C)Cc1c(C(=O)OCC)ncn1-2	0.0101 µM
CCOC(=O)c1ncn2c1[C@H]1CCCN1C(=O)c1cc(Br)ccc1-2	> 1 µM
CN1Cc2c(CO)ncn2-c2ccc(Cl)cc2C1=O	> 0.3 µM
CN1Cc2c(C(=O)OC(C)(C)C)ncn2-c2ccc(O)cc2C1=O	0.0015 µM
CN1Cc2c(C(=O)OC(C)(C)C)ncn2-c2ccc(N3CCCC3)cc2C1=O	0.0058 µM
C=Cc1ccc2c(c1)C(=O)N(C)Cc1c(C(=O)OCC)ncn1-2	0.0083 µM
CN1Cc2c(C(=O)OC(C)(C)C)ncn2-c2ccc(N=[N+]=[N-])cc2C1=O	0.00725 µM
C#Cc1ccc2c(c1)C(=O)N1CCC[C@@H]1c1c(-c3nc(C)no3)ncn1-2	> 1 µM

target: T3, GABA-A receptor; alpha-3/beta-3/gamma-2 (Homo sapiens, UniProt P18507+P28472+P34903); assay: Binding affinity against alpha-3-beta-3-gamma-2 GABAA/BzR receptor subtype.; format: protein-complex assay
T3 sequence (P18507 whole entry): T1 sequence (P18507 whole entry)
T3 sequence (P28472 whole entry): T1 sequence (P28472 whole entry)
T3 sequence (P34903 whole entry): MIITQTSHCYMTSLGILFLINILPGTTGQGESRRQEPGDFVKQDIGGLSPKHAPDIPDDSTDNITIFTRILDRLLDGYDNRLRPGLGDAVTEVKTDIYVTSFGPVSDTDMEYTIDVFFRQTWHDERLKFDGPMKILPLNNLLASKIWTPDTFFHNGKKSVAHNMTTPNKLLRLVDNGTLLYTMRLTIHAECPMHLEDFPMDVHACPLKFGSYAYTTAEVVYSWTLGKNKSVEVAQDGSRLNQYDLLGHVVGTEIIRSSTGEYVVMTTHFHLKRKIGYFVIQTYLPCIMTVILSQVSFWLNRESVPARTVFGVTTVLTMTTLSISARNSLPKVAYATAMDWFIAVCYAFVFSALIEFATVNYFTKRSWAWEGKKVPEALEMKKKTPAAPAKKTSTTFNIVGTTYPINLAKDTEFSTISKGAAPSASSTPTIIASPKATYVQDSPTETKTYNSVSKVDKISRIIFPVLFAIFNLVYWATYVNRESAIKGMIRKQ

SMILES	Ki
C#Cc1ccc2c(c1)C(=O)N(C)Cc1c(C(=O)OC(C)(C)C)ncn1-2	0.0187 µM
C#Cc1ccc2c(c1)C(=O)N1CCC[C@H]1c1c(-c3nc(CC)no3)ncn1-2	0.085 µM
CC#Cc1ccc2c(c1)C(=O)N(C)Cc1c(C(=O)OCC)ncn1-2	0.0165 µM
CCOC(=O)c1ncn2c1[C@H]1CCCN1C(=O)c1cc(Br)ccc1-2	> 1 µM
CN1Cc2c(CO)ncn2-c2ccc(Cl)cc2C1=O	> 0.3 µM
CN1Cc2c(C(=O)OC(C)(C)C)ncn2-c2ccc(O)cc2C1=O	0.00053 µM
CN1Cc2c(C(=O)OC(C)(C)C)ncn2-c2ccc(N3CCCC3)cc2C1=O	0.169 µM
C=Cc1ccc2c(c1)C(=O)N(C)Cc1c(C(=O)OCC)ncn1-2	0.0069 µM
CN1Cc2c(C(=O)OC(C)(C)C)ncn2-c2ccc(N=[N+]=[N-])cc2C1=O	0.00566 µM
C#Cc1ccc2c(c1)C(=O)N1CCC[C@@H]1c1c(-c3nc(C)no3)ncn1-2	> 1 µM
C#Cc1ccc2c(c1)C(=O)N1CC[C@H]1c1c(-c3nc(C)no3)ncn1-2	0.091 µM

target: T4, GABA-A receptor; alpha-2/beta-3/gamma-2 (Homo sapiens, UniProt P18507+P28472+P47869); assay: Binding affinity tested against alpha-2-beta-3-gamma-2 GABAA/BzR receptor subtype.; format: protein-complex assay
T4 sequence (P18507 whole entry): T1 sequence (P18507 whole entry)
T4 sequence (P28472 whole entry): T1 sequence (P28472 whole entry)
T4 sequence (P47869 whole entry): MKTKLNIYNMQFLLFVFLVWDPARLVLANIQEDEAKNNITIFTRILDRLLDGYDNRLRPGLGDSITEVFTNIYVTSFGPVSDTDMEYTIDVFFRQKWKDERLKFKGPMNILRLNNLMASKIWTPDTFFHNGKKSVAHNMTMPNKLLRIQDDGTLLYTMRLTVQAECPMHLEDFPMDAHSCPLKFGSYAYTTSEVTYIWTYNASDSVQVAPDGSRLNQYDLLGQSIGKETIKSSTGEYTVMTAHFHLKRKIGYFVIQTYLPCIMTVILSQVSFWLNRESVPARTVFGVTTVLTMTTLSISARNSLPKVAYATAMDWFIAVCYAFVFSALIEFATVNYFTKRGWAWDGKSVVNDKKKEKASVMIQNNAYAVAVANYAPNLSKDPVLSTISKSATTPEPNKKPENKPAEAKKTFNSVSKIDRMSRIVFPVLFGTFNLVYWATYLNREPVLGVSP

SMILES	Ki
C#Cc1ccc2c(c1)C(=O)N(C)Cc1c(C(=O)OC(C)(C)C)ncn1-2	0.0263 µM
C#Cc1ccc2c(c1)C(=O)N1CCC[C@H]1c1c(-c3nc(CC)no3)ncn1-2	0.04 µM
CC#Cc1ccc2c(c1)C(=O)N(C)Cc1c(C(=O)OCC)ncn1-2	0.0222 µM
CCOC(=O)c1ncn2c1[C@H]1CCCN1C(=O)c1cc(Br)ccc1-2	> 1 µM
CN1Cc2c(CO)ncn2-c2ccc(Cl)cc2C1=O	> 0.3 µM
C=Cc1ccc2c(c1)C(=O)N(C)Cc1c(C(=O)OCC)ncn1-2	0.0102 µM
C#Cc1ccc2c(c1)C(=O)N1CCC[C@@H]1c1c(-c3nc(C)no3)ncn1-2	> 1 µM
C#Cc1ccc2c(c1)C(=O)N1CC[C@H]1c1c(-c3nc(C)no3)ncn1-2	0.056 µM
